# MrgX1 agonist = human MrgX1 receptor agonism, primary screen; B-score at 10 µM; MrgX1-HEK293 cells, Fluo-4 calcium fluorescence, agonist mode; active compounds read high; Q96LB2; actives 0.44% (n = 310,000); AID 588627;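 active = calcium response B-score plate-corrected fluorescence ratio at least 3 library SD, with starting fluorescence B-score inside 5 SD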
# Target sequence (Q96LB2 whole entry, looked up): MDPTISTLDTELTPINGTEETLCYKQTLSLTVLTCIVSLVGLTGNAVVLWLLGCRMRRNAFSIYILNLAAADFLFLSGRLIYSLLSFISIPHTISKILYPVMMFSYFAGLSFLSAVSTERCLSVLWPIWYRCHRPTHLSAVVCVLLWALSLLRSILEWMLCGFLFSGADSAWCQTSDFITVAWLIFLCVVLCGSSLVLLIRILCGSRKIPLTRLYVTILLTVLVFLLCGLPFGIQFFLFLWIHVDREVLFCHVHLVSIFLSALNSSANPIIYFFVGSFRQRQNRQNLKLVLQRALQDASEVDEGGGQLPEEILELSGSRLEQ
#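 Assay system: MrgX1-expressing HEK293 cells / Amount: fifteen thousand cells per well / Doses: test compound in the initial addition of three / Timing: cells plated overnight, dye loaded 0.5 h 37 °C, 0.5 h room temperature / Technique: kinetic calcium dye fluorescence, Fluo-4 NW / Control set: positive and negative controls per plate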
# MrgX1 PAM = human MrgX1 positive allosteric modulation, primary screen; Q96LB2; MrgX1-HEK293, Fluo-4 calcium flux, FDSS; active compounds read high; B-score at 10 µM; actives 0.63% (n = 310,000);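 active = plate-corrected calcium response at least 3 library SD above typical, normal starting fluorescence, not activating the receptor alone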;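 also: compound read alongside a low EC10 to EC30 dose of BAM8-22 agonist; peak minus trough fluorescence over baseline measured at the second addition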
# RGS4 act = potentiators or activators of RGS4; HEK293 M3R/inducible RGS4, carbachol calcium flux Fluo4; active compounds read low; B-score at 10 µM; actives 0.92% (n = 310,000); AID 463111;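 active = B-score of the integrated calcium signal more than 4 SD below the library mean, with starting fluorescence not abnormally high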;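 also: negative B-score means reduced calcium response which marks RGS4 activation or potentiation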
#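 Assay system: HEK293 FlpIn-TREx cells, stable M3R, doxycycline-inducible RGS4 / Probe or stimulus: carbachol, ECmax concentration / Times: overnight RGS4 induction, 30 min dye load 37 °C, 20 min compound RT / Signal: kinetic calcium fluorescence imaging with Fluo4-AM dye, 2 µM / Measure: Agonist-evoked peak-minus-minimum fluorescence over baseline, integrated ratio, B score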
# RGS4 inh = inhibitors of human RGS4; AID 463165; actives 0.45% (n = 310,000); HEK293 M3R/RGS4 inducible, Fluo-4 calcium flux; active compounds read high; triggered by carbachol at its EC20; B-score at 10 µM; P49798;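 active = B-score, a plate-corrected calcium signal, over three deviations above library mean, with baseline fluorescence within five deviations of library mean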;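 also: RGS4 expression induced by doxycycline in cells with stable M3 receptor; B-score is computed from the integrated fluorescence ratio over baseline after carbachol; higher B-score means a larger calcium signal and so more RGS4 inhibition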
# Target sequence (P49798 whole entry, looked up): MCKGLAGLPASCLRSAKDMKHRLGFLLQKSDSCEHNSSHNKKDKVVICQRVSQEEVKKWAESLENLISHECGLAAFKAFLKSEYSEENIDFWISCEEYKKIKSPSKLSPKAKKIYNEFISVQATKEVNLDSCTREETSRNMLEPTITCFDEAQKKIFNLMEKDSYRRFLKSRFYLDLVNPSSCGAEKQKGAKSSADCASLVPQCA
# MrgX1 antag = antagonists of human MrgX1 receptor. Q96LB2. B-score at 10 µM. actives 1.3% (n = 310,000). MRGX1-HEK293 calcium flux, Fluo-4, BAM8-22 antagonism; active compounds read low;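 active = calcium-response B-score plate-corrected more than 3 library SD below zero, starting fluorescence within 5 deviations, no agonist response on first addition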;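 also: peak minus trough fluorescence over baseline after final BAM8-22 challenge near maximal dose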
# MrgX1 allo conf = reconfirmed allosteric activator of human MrgX1 receptor | activation (ratio percentage), % at 10 µM | MrgX1-HEK293, Fluo-4 calcium fluorescence, FDSS | shares compounds with MrgX1 PAM | AID 602413 | actives 13% (n = 1,200);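 active = ratio at least 3 SD above the weak peptide control, stable starting fluorescence, no direct agonism earlier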;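 also: compound followed by low BAM8-22 agonist challenge near EC20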
# MrgX1 ant reconf = confirmation of human MrgX1 receptor antagonists. actives 19% (n = 2,300). remaining BAM8-22 calcium response % of control (active compounds read low), % at 10 µM. MrgX1-HEK293, BAM8-22 calcium flux, Fluo-4; active compounds read low. shares compounds with MrgX1 antag;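 active = remaining agonist calcium response no higher than 100% minus 3 SD of agonist-only control wells, with starting fluorescence near control levels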;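 also: agonist BAM8-22 given at a near maximal EC90 to ECmax level; peak minus minimum fluorescence divided by baseline after agonist addition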
# HEK293 Ca flux = MrgX1 antagonist counter-screen hit in parental HEK293 cells | shares compounds with MrgX1 antag | actives 2% (n = 4,000) | AID 624111 | fluorescence ratio F(max-min)/F0 at 10 µM | Fluo-4 calcium fluorescence, FDSS;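 active = duplicate-averaged calcium fluorescence ratio at least three times the standard deviation of buffer wells, a nonspecific response in parental cells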
# HEK293 Ca counter = MrgX1 allosteric activator counter-screen hit in parental HEK293 cells. shares compounds with MrgX1 antag. parental HEK293 calcium flux, Fluo-4 fluorescence ratio; active compounds read high. fluorescence ratio F(max-min)/F0 at 10 µM. actives 0.4% (n = 4,000). AID 624114;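 active = calcium fluorescence ratio, averaged over duplicates, at least 3 SD of the buffer-well ratio, meaning a nonspecific response in receptor-free cells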;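 also: untransfected parental HEK293 lacking MrgX1 used as counterscreen for MrgX1 allosteric activators; fluorescence change taken during the second addition on a kinetic imager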
# HEK293 Ca cntr2 = MrgX1 activator counter-screen hit in parental HEK293 cells | actives 8.7% (n = 4,000) | Fluo-4 calcium fluorescence (FDSS); active compounds read high | shares compounds with MrgX1 antag | fluorescence ratio F(max-min)/F0 at 10 µM;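 active = calcium fluorescence ratio at least three times the spread of buffer wells, meaning a non-specific response in parental cells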
# A number is an active result; n = inactive; x = no result shown. An excerpt weighted towards active compounds, which were near 3.5% of everything screened.
SMILES,MrgX1 agonist,MrgX1 PAM,RGS4 act,RGS4 inh,MrgX1 antag,MrgX1 allo conf,HEK293 Ca flux,HEK293 Ca counter,HEK293 Ca cntr2,others
CC(=O)Cc1nsc(NC(=O)c2ccc(Br)o2)n1,n,7.4,n,n,n,n,n,n,n,
CCC(C)(C)n1nnnc1C(c1ccc(Cl)cc1)N1CCN(C)CC1 (centres undefined),n,11,n,n,n,n,n,n,n,
CC1=C(c2ccc(C)cc2)[N+](=O)C(C)(C)N1[O-],n,n,n,n,n,x,x,x,x,
Cc1ccc(-c2csc(NC(=O)c3ccc(C)o3)n2)cc1,n,n,n,n,n,x,x,x,x,
CCN(CC)S(=O)(=O)c1cc(Br)c(C)cc1OC,n,8.64,n,n,n,n,n,n,n,
O=C(Nc1ccc(Cl)cc1)Nc1nnc(CSCc2ccccc2)s1,n,n,n,n,n,x,x,x,x,
CCN(CC)C(=O)C(=O)c1c(-c2ccccc2)[nH]c2ccccc12,n,14.6,n,n,n,n,n,n,n,
CCOC(=O)N1CCC(N2C(=O)c3ccc(C(=O)Nc4cccc(OC)c4)cc3C2=O)CC1,n,8,n,n,n,n,n,n,n,
CCN1CCN(CCNC(=O)c2ccc3c(c2)N(Cc2ccc(F)cc2)C(=O)/C(=C/c2ccccc2)S3)CC1,n,20.9,n,n,-16,n,n,n,n,MrgX1 ant reconf=65.7%
Cc1ccc(C(C(=O)NC2CCCC2)N(Cc2ccccc2)C(=O)c2csnn2)o1 (centres undefined),n,n,n,n,n,x,x,x,x,
CC1CCc2c(C(=O)Nc3ccccn3)csc2C1 (centres undefined),n,8.28,n,n,n,n,n,n,n,
Cc1cc(C)c(S(=O)(=O)NCCc2ccccc2)c(C)c1,n,9.71,n,n,n,n,n,n,n,
O=C(Nc1ccc2[nH]c(=O)[nH]c2c1)C(F)(F)F,n,n,n,n,n,x,x,x,x,
Cc1cccc(N=C2CSC(=O)N2)c1,n,7.4,n,n,n,n,n,n,n,
NC(=O)c1oc2ccccc2c1NC(=O)CN1CCCCC1,n,9.1,n,n,n,9.3%,n,n,n,
O=C(CSc1nc(-c2ccccc2)cs1)NCCN1C(=O)CSC1=O,n,10.4,n,n,n,n,n,n,n,
O=C(COc1ccc(F)cc1Cl)Nc1ccccc1C(=O)N1CCCCC1,n,n,n,n,n,x,x,x,x,
Cc1ccc(S(=O)(=O)CCC(=O)Nc2cc(Cl)ccc2-n2cncn2)cc1,n,n,n,n,n,x,x,x,x,
C=C/C(C)=C/C[C@H]1C(=C)CCC2[C@](C)(C(=O)O)CCC[C@@]21C (some centres undefined),n,7.4,x,x,n,n,n,n,n,
CCOc1ccc(CCNC(=O)c2ccc(CS(=O)Cc3ccc(Cl)cc3)o2)cc1OCC (centres undefined),n,n,n,n,n,x,x,x,x,
COc1ccc(OCCCN2CCCCCC2)cc1,n,n,n,n,n,x,x,x,x,
O=C(COC(=O)c1cccs1)c1ccccc1,n,18,n,n,n,n,n,n,n,
Cc1ccccc1-n1c(SCC(=O)N(C)C2CCS(=O)(=O)C2)nc2ccccc2c1=O (centres undefined),n,14,n,n,n,n,n,n,n,
CCN(CC)CCCn1c(=S)[nH]c2cc(OC)c(OC)cc2c1=O,n,n,n,n,n,x,x,x,x,
CN(C)S(=O)(=O)Oc1cccc(C(=O)Nc2ccc(Cl)cc2)c1,n,7.74,n,n,n,n,n,n,n,
SMILES,MrgX1 agonist,MrgX1 PAM,RGS4 act,RGS4 inh,MrgX1 antag,MrgX1 allo conf,HEK293 Ca flux,HEK293 Ca counter,HEK293 Ca cntr2,others
NC(=O)c1oc2ccccc2c1NC(=O)C1CC(=O)N(c2ccccc2)C1 (centres undefined),n,n,n,n,n,x,x,x,x,
Cc1cc(N(C)C)c(C#N)c(N2CCCCC2)n1,n,n,n,n,n,x,x,x,x,
C=C(C)COc1ccc(-c2[nH]ncc2-c2ccc(OC)cc2)c(O)c1,n,n,n,n,n,x,x,x,x,
O=C(NCc1ccccn1)c1ccc(COc2ccc(Cl)cc2)o1,n,7.3,n,n,n,n,n,n,n,
Nc1c2c(nc3ccc(Br)cc13)N(Cc1ccccc1)CC2,n,8.3,n,n,n,n,n,n,n,
CCN1CCN(c2cc(C)c3cc(NC(=S)N4CCC5(CC4)OCCO5)ccc3n2)CC1,n,n,n,n,n,x,x,x,x,
O=C(OCCN1CCOCC1)C(c1ccccc1)c1ccccc1,n,n,n,n,n,x,x,x,x,
O=C(CN1CCN(c2ccccn2)CC1)N1c2ccccc2Sc2ccc(C(F)(F)F)cc21,n,n,n,n,n,x,x,x,x,
O=C(Nc1cccc(Cl)c1)c1ccc2ncsc2c1,n,7.7,n,n,n,n,n,n,n,
CN1C2C=C3C(C#N)=C(N)C(C#N)(C#N)[C@@H](c4ccsc4)[C@@H]3C1CC2 (some centres undefined),n,n,n,n,n,x,x,x,x,
CC(C)CN1CCC(=O)N([C@H](CSc2ccc(Br)cc2)c2ccccc2)CC1,n,n,n,n,n,x,x,x,x,
CC12COC3(C(=O)Nc4ccc(F)cc4)CC1CCC32C (centres undefined),n,10.7,n,n,n,n,n,n,n,
COc1ccc(NC(=S)N(CCN2CCCCC2)Cc2ccco2)cc1,n,10.3,n,n,n,n,n,n,n,
Nc1ccc(Oc2ccc(Br)cc2)cc1,n,8.4,n,n,n,n,n,n,n,
COc1ccccc1NS(=O)(=O)c1cccc(NC(=O)c2cc3ccccc3oc2=O)c1,n,n,n,n,n,x,x,x,x,
CCN1CCN(Cc2c(O)ccc3c2O/C(=C\c2ccc(C)cc2)C3=O)CC1,n,n,n,n,n,x,x,x,x,
N#Cc1c(N)nc(SCC(=O)NC2CCCCC2)c(C#N)c1-c1ccc(Cl)cc1,n,n,n,n,n,x,x,x,x,
COc1ccccc1NC(=O)c1cc2cc(Br)ccc2cc1O,n,8.4,n,n,n,16%,n,n,n,
COC(=O)C1=C(C)NC2=C(C(=O)CC(c3cccs3)C2)C1c1ccsc1 (centres undefined),n,n,n,n,n,x,x,x,x,
CC/C(=C/c1sc2ccccc2[n+]1CC)SC,n,n,n,n,n,x,x,x,x,
COc1cc(NC(=O)c2cccs2)c(C(=O)OCC(=O)NC(=O)NCc2ccccc2)cc1OC,n,n,n,n,n,x,x,x,x,

# Screens as filed in PubChem.
